Test results: ChEMBL document CHEMBL1125894, “Dual-action cephalosporins: cephalosporin 3'-quaternary ammonium quinolones” (1991)
Converted amounts (≈) assume the structure as drawn. “And” between values parts separate entries of the source, which are not always exact repeats. Equal values may be shown once.

Key:
Type in all cases: functional
Enterobacter cloacae [1] = test: In vivo activity in murine against Enterobacter cloacae 5699 infection after sc administration.
Outline: (§1)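 Mouse protection test in CD1 Swiss albino mice (18–20 g). Mice were infected intraperitoneally with 0.5 mL of a diluted bacterial suspension, then treated within 5 min with one 1.0 mL subcutaneous dose at the dorsal base of the neck. Doses ranged from 0.05 to 250 mg/kg, with six mice per group. ED50 was calculated by the Reed–Muench method.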

Klebsiella pneumoniae [2] = test: In vitro antibacterial activity against Klebsiella pneumoniae A
Outline: (§2)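 Serial 2-fold dilutions in the NCCLS broth microdilution method for aerobic nonfastidious organisms, with an 18-h incubation. The value is reported as the minimum inhibitory concentration (MIC).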

Serratia marcescens [3] = test: In vivo activity in murine against Serratia marcescens SM infection after sc administration.; outline: as §1
Staphylococcus aureus [4] = test: In vitro antibacterial activity against Staphylococcus aureus Smith(MS)
Outline: (§3)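 Staphylococci were tested by the standard agar dilution procedure using serial 2-fold dilutions of agent. The value is reported as the MIC.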

Pseudomonas aeruginosa [5] = test: In vivo activity in murine against Pseudomonas aeruginosa 5712 infection after sc administration.
Outline: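 Mouse protection test in CD1 Swiss albino mice (18–20 g) infected intraperitoneally with 0.5 mL of diluted P. aeruginosa suspension. Mice received 1.0 mL subcutaneously at the neck base within 5 min of infection and a second treatment 3 h after infection. Doses ranged from 0.05 to 250 mg/kg, with six mice per group. ED50 was calculated by the Reed–Muench method.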

Citrobacter freundii [6] = test: In vitro antibacterial activity against Citrobacter freundii BS 16; outline: as §2
Enterobacter cloacae [7] = test: In vitro antibacterial activity against Enterobacter cloacae 5699; outline: as §2
Klebsiella pneumoniae [8] = test: In vivo activity in murine against Klebsiella pneumoniae A infection after sc administration.; outline: as §1
Serratia marcescens [9] = test: In vitro antibacterial activity against Serratia marcescens SM; outline: as §2
Streptococcus pneumoniae [10] = test: In vitro antibacterial activity against Streptococcus pneumoniae 6301
Outline: (§4)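 Broth macrodilution with serial 2-fold dilutions in cation-supplemented Mueller-Hinton broth containing 10% goat serum. The value is reported as the MIC.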

Enterobacter cloacae [11] = test: In vitro antibacterial activity against Enterobacter cloacae P99; outline: as §2
Citrobacter freundii [12] = test: In vivo activity in murine against Citrobacter freundii BS#16 infection after sc administration.
Outline: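 CD1 Swiss albino mice (18–20 g) infected intraperitoneally with 0.5 mL diluted bacterial culture suspension. Single subcutaneous treatment within 5 min, 1.0 mL at dorsal base of neck, serial dilutions spanning 0.05–250 mg/kg. Six mice per treatment and control group. ED50 (50% protective dose) derived by Reed and Muench method.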

Streptococcus pneumoniae [13] = test: In vivo activity in murine against Streptococcus pneumoniae 6301 infection after sc administration.; outline: as §1
Streptococcus pyogenes [14] = test: In vitro antibacterial activity against Streptococcus pyogenes 4; outline: as §4
Staphylococcus aureus [15] = test: In vitro antibacterial activity against Staphylococcus aureus 95(MR); outline: as §3
Staphylococcus aureus [16] = test: In vivo activity in murine against Staphylococcus aureus 753(MR) infection after sc administration.; outline: as §1
Streptococcus pyogenes [17] = test: In vivo activity in murine against Streptococcus pyogenes 4 infection after sc administration.; outline: as §1
Staphylococcus aureus [18] = test: In vivo activity in murine against Staphylococcus aureus Smith (MS) infection after sc administration.; outline: as §1
Escherichia coli [19] = test: In vitro antibacterial activity against Escherichia coli 257; outline: as §2
Escherichia coli [20] = test: In vivo activity in murine against Escherichia coli 257 infection after sc administration.; outline: as §1
Pseudomonas aeruginosa [21] = test: In vitro antibacterial activity against Pseudomonas aeruginosa 5712; outline: as §2

MIC (Klebsiella pneumoniae [2]): 0.031 µg/mL (≈ 0.0839 µM) | MIC (Staphylococcus aureus [4]): 0.25 µg/mL (≈ 0.677 µM) | MIC (Citrobacter freundii [6]): 0.25 µg/mL (≈ 0.677 µM) | MIC (Enterobacter cloacae [7]): 0.063 µg/mL (≈ 0.171 µM) | MIC (Serratia marcescens [9]): 0.25 µg/mL (≈ 0.677 µM) | MIC (Streptococcus pneumoniae [10]): 8 µg/mL (≈ 21.7 µM) | MIC (Enterobacter cloacae [11]): 0.031 µg/mL (≈ 0.0839 µM) | MIC (Streptococcus pyogenes [14]): 4 µg/mL (≈ 10.8 µM) | MIC (Staphylococcus aureus [15]): 0.25 µg/mL (≈ 0.677 µM) | MIC (Escherichia coli [19]): 0.031 µg/mL (≈ 0.0839 µM) | MIC (Pseudomonas aeruginosa [21]): 4 µg/mL (≈ 10.8 µM)
Compound: CN1CCN(c2c(F)cc3c(=O)c(C(=O)O)cn(CCF)c3c2F)CC1 [FLEROXACIN]
ED50 (Enterobacter cloacae [1]): < 2 mg/kg | ED50 (Serratia marcescens [3]): < 2 mg/kg | ED50 (Pseudomonas aeruginosa [5]): 14 mg/kg and 31 mg/kg | ED50 (Klebsiella pneumoniae [8]): 0.3 mg/kg | ED50 (Citrobacter freundii [12]): 2 mg/kg | ED50 (Streptococcus pneumoniae [13]): > 250 mg/kg | ED50 (Staphylococcus aureus [16]): 2.8 mg/kg | ED50 (Streptococcus pyogenes [17]): > 250 mg/kg | ED50 (Staphylococcus aureus [18]): 0.65 mg/kg | ED50 (Escherichia coli [20]): 0.26 mg/kg | ED50 (Escherichia coli [20]; Escherichia coli, sc, read-out: ED50): 0.25 mg/kg
